Test results: ChEMBL document CHEMBL5357066, “Development of Novel Membrane Disrupting Lipoguanidine Compounds Sensitizing Gram-Negative Bacteria to Antibiotics” (ACS Med Chem Lett, 2024)
In brackets after ≈: the same amount, converted by molar mass.

Legend:
Enterococcus faecium = assay: Antibacterial activity against vancomycin resistant Enterococcus faecium NCTC 12204 assessed as bacterial growth inhibition incubated for overnight by microbroth dilution method; assay type: functional
Procedure, shortened: (§1)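 Microbroth dilution in Tryptic Soy Broth. DMSO stocks were diluted in TSB as 2-fold series. Overnight TSB cultures were back-diluted to OD 0.01 and mixed 1:1 with compound. Incubation was overnight at 37 °C. MIC is the lowest concentration with no visible growth (<0.1 OD600). DMSO at equivalent concentrations was checked.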

Pseudomonas aeruginosa [1] = assay: Synergistic antibacterial activity against Pseudomonas aeruginosa PAO1 assessed as fold change in rifampicin MIC at <=0.25 times MIC incubated for overnight by microbroth dilution checkerboard assay relative to rifampicin alone; assay type: functional
Procedure, shortened: (§2)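 Checkerboard microdilution in Tryptic Soy Broth, run like the MIC assay. Overnight TSB cultures were back-diluted to OD 0.01 and added 1:1 to the combined two-fold series of both agents, then incubated overnight at 37 °C. Growth/no-growth was called at <0.1 OD600. MICs alone were read on the same plates. FIC index came from the most synergistic well; three independent repeats, mean ± SD.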

Klebsiella pneumoniae [2] = assay: Antibacterial activity against ESBL Klebsiella pneumoniae NCTC 13368 assessed as bacterial growth inhibition incubated for overnight by microbroth dilution method
Pseudomonas aeruginosa [3] = assay: Antibacterial activity against Pseudomonas aeruginosa NCTC 13437 assessed as bacterial growth inhibition incubated for overnight by microbroth dilution method; assay type: functional
Procedure, shortened: (§3)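 Broth microdilution in Tryptic Soy Broth. DMSO stocks were diluted in TSB as 2-fold series. Overnight TSB cultures were back-diluted to OD 0.01 and mixed 1:1 with compound. Incubation was overnight at 37 °C. MIC was the lowest concentration without visible growth (<0.1 OD600). DMSO vehicle was checked at equivalent concentrations.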

Klebsiella pneumoniae [4] = assay: Synergistic antibacterial activity against Klebsiella pneumoniae NCTC 13368 assessed as rifampicin MIC at <=0.25 times MIC incubated for overnight by microbroth dilution checkerboard assay; assay type: functional
Procedure, shortened: (§4)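 Checkerboard microdilution under MIC conditions (TSB, overnight, 37 °C). Two-fold series of each agent were combined on one plate before bacteria were added, and single-agent MICs were measured on the same plate. FIC = sum of combination MIC/alone MIC for each agent, taken from the most synergistic well. Three independent repeats, mean ± SD. ≤0.5 was taken as strong synergy and 0.5–<1 as weak.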

Enterococcus faecalis [5] = assay: Antibacterial activity against vancomycin sensitive Enterococcus faecalis NCTC 775 assessed as bacterial growth inhibition incubated for overnight by microbroth dilution method
Escherichia coli [6] = assay: Antibacterial activity against Escherichia coli NCTC 12923 assessed as bacterial growth inhibition incubated for overnight by microbroth dilution method; assay type: functional; procedure, shortened: as §3
Klebsiella pneumoniae [7] = assay: Synergistic antibacterial activity against […] Klebsiella pneumoniae M6 assessed as rifampicin MIC at <=0.25 times MIC incubated for overnight by microbroth dilution checkerboard assay; assay type: functional
Procedure, shortened: (§5)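 Checkerboard run under the MIC conditions (TSB, overnight, 37 °C). Antibiotic and lipoguanidine 2-fold series were combined on one plate before bacteria were added. Growth/no-growth was scored as for the MIC (<0.1 OD600). Single-agent MICs were measured on the same plates. Three independent repeats were done.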

Pseudomonas aeruginosa [8] = assay: Synergistic antibacterial activity against Pseudomonas aeruginosa NCTC 13437 assessed as rifampicin MIC at <=0.25 times MIC incubated for overnight by microbroth dilution checkerboard assay; assay type: functional; procedure, shortened: as §2
Staphylococcus aureus [9] = assay: Antibacterial activity against methicillin sensitive Staphylococcus aureus ATCC 9144 assessed as bacterial growth inhibition incubated for overnight by microbroth dilution method; assay type: functional; procedure, shortened: as §1
Pseudomonas aeruginosa [10] = assay: Synergistic antibacterial activity against Pseudomonas aeruginosa NCTC 13437 assessed as fold change in rifampicin MIC at <=0.25 times MIC incubated for overnight by microbroth dilution checkerboard assay relative to rifampicin alone; assay type: functional; procedure, shortened: as §2
Staphylococcus aureus [11] = assay: Antibacterial activity against methicillin sensitive Staphylococcus aureus 1199B assessed as bacterial growth inhibition incubated for overnight by microbroth dilution method; assay type: functional; procedure, shortened: as §1
Erythrocyte = assay: Hemolytic activity in human Red blood cells at 512 microg/ml measured after 1 hrs by absorbance based assay; assay type: toxicity, cell-based; conditions: dose 512 µg/ml
Procedure, shortened: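 Titrations in PBS were incubated with freshly collected human red blood cells for 1 h at 37 °C. Controls were 0.1% Triton-X-100 (full lysis) and PBS alone (no lysis). After centrifugation, supernatant OD550 was read. % haemolysis = (AP−AB)/(AC−AB)×100. Data are means and standard error of three biological replicates.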

Pseudomonas aeruginosa [12] = assay: Antibacterial activity against Pseudomonas aeruginosa PAO1 assessed as bacterial growth inhibition incubated for overnight by microbroth dilution method; assay type: functional; procedure, shortened: as §3
Acinetobacter baumannii [13] = assay: Antibacterial activity against Acinetobacter baumannii AYE assessed as bacterial growth inhibition incubated for overnight by microbroth dilution method; assay type: functional; procedure, shortened: as §3
Enterococcus faecalis [14] = assay: Antibacterial activity against vancomycin resistant Enterococcus faecalis NCTC 12201 assessed as bacterial growth inhibition incubated for overnight by microbroth dilution method; assay type: functional; procedure, shortened: as §1
Staphylococcus aureus [15] = assay: Antibacterial activity against methicillin resistant Staphylococcus aureus USA 300 assessed as bacterial growth inhibition incubated for overnight by microbroth dilution method; assay type: functional; procedure, shortened: as §1
Klebsiella pneumoniae [16] = assay: Synergistic antibacterial activity against Klebsiella pneumoniae NCTC 13368 assessed as fold change in rifampicin MIC at <=0.25 times MIC incubated for overnight by microbroth dilution checkerboard assay relative to rifampicin alone; assay type: functional; procedure, shortened: as §5
Acinetobacter baumannii [17] = assay: Synergistic antibacterial activity against Acinetobacter baumannii AYE assessed as fold change in rifampicin MIC at <=0.25 times MIC incubated for overnight by microbroth dilution checkerboard assay relative to rifampicin alone; assay type: functional; procedure, shortened: as §4
Klebsiella pneumoniae [18] = assay: Antibacterial activity against Klebsiella pneumoniae M6 assessed as bacterial growth inhibition incubated for overnight by microbroth dilution method
Acinetobacter baumannii [19] = assay: Synergistic antibacterial activity against Acinetobacter baumannii ATCC 17978 assessed as fold change in rifampicin MIC at <=0.25 times MIC incubated for overnight by microbroth dilution checkerboard assay relative to rifampicin alone; assay type: functional; procedure, shortened: as §4
Staphylococcus aureus [20] = assay: Antibacterial activity against methicillin resistant Staphylococcus aureus NCTC 13616 assessed as bacterial growth inhibition incubated for overnight by microbroth dilution method; assay type: functional; procedure, shortened: as §1
Pseudomonas aeruginosa [21] = assay: Synergistic antibacterial activity against Pseudomonas aeruginosa PAO1 assessed as rifampicin MIC at <=0.25 times MIC incubated for overnight by microbroth dilution checkerboard assay; assay type: functional; procedure, shortened: as §2
Acinetobacter baumannii [22] = assay: Synergistic antibacterial activity against Acinetobacter baumannii ATCC 17978 assessed as rifampicin MIC at <=0.25 times MIC incubated for overnight by microbroth dilution checkerboard assay; assay type: functional; procedure, shortened: as §4
Acinetobacter baumannii [23] = assay: Synergistic antibacterial activity against Acinetobacter baumannii AYE assessed as rifampicin MIC at <=0.25 times MIC incubated for overnight by microbroth dilution checkerboard assay; assay type: functional; procedure, shortened: as §4
Acinetobacter baumannii [24] = assay: Antibacterial activity against Acinetobacter baumannii ATCC 17978 assessed as bacterial growth inhibition incubated for overnight by microbroth dilution method; assay type: functional; procedure, shortened: as §3
Pseudomonas aeruginosa [25] = assay: Synergistic antibacterial activity against Pseudomonas aeruginosa NCTC 13437 assessed as bacterial growth inhibition incubated for overnight in presence of PBMN by microbroth dilution method relative to control; assay type: functional
Procedure, shortened: (§6)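 Adapted broth microdilution in TSB. The test compound was in a 2-fold dilution series, with PMBN added at a fixed 30 µg/mL. Bacteria at OD 0.02 were added, and plates were incubated overnight at 37 °C. Growth/no growth was read as for the MIC (<0.1 OD600).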

Pseudomonas aeruginosa [26] = assay: Synergistic antibacterial activity against Pseudomonas aeruginosa PAO1 assessed as bacterial growth inhibition incubated for overnight in presence of […] by microbroth dilution method relative to control; assay type: functional
Procedure, shortened: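 Fixed-concentration combination MIC in TSB. The first agent was set in a two-fold dilution series (100 µL/well), then 50 µL/well of the second agent at a fixed concentration was added; PMBN was fixed at 30 µg/mL. Bacteria at OD 0.02 (50 µL) went into 150 µL of compounds, overnight at 37 °C. MIC was the lowest concentration without visible growth (<0.1 OD600).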

Escherichia coli [27] = assay: Synergistic antibacterial activity against Escherichia coli NCTC 12923 assessed as fold change in rifampicin MIC at <=0.25 times MIC incubated for overnight by microbroth dilution checkerboard assay relative to rifampicin alone; assay type: functional; procedure, shortened: as §4
Escherichia coli [28] = assay: Synergistic antibacterial activity against Escherichia coli NCTC 12923 assessed as bacterial growth inhibition incubated for overnight in presence of PBMN by microbroth dilution method relative to control; assay type: functional; procedure, shortened: as §6
Acinetobacter baumannii [29] = assay: Synergistic antibacterial activity against Acinetobacter baumannii AYE assessed as bacterial growth inhibition incubated for overnight in presence of PBMN by microbroth dilution method relative to control; assay type: functional; procedure, shortened: as §6
Klebsiella pneumoniae [30] = assay: Synergistic antibacterial activity against Klebsiella pneumoniae NCTC 13368 assessed as bacterial growth inhibition incubated for overnight in presence of PBMN by microbroth dilution method relative to control; assay type: functional; procedure, shortened: as §6
Acinetobacter baumannii [31] = assay: Synergistic antibacterial activity against Acinetobacter baumannii ATCC 17978 assessed as bacterial growth inhibition incubated for overnight in presence of PBMN by microbroth dilution method relative to control; assay type: functional; procedure, shortened: as §6
Escherichia coli [32] = assay: Synergistic antibacterial activity against Escherichia coli NCTC 12923 assessed as rifampicin MIC at <=0.25 times MIC incubated for overnight by microbroth dilution checkerboard assay; assay type: functional; procedure, shortened: as §4
Klebsiella pneumoniae [33] = assay: Synergistic antibacterial activity against Klebsiella pneumoniae M6 assessed as bacterial growth inhibition incubated for overnight in presence of PBMN by microbroth dilution method relative to control; assay type: functional; procedure, shortened: as §6

Row | SMILES | MIC (Enterococcus faecium) | fold change (FC) (Pseudomonas aeruginosa [1]) | MIC (Klebsiella pneumoniae [2]) | MIC (Pseudomonas aeruginosa [3]) | MIC (Klebsiella pneumoniae [4]) | MIC (Enterococcus faecalis [5]) | MIC (Escherichia coli [6]) | MIC (Klebsiella pneumoniae [7]) | MIC (Pseudomonas aeruginosa [8]) | MIC (Staphylococcus aureus [9]) | fold change (FC) (Pseudomonas aeruginosa [10]) | MIC (Staphylococcus aureus [11]) | MIC (Pseudomonas aeruginosa [12]) | MIC (Acinetobacter baumannii [13]) | MIC (Enterococcus faecalis [14]) | MIC (Staphylococcus aureus [15]) | fold change (FC) (Klebsiella pneumoniae [16]) | fold change (FC) (Acinetobacter baumannii [17]) | MIC (Klebsiella pneumoniae [18]) | fold change (FC) (Acinetobacter baumannii [19]) | also measured
1 | CCCCCCCCCCCCCCCCNC(=N)NCCCCN | 2 µg/mL (≈ 5.64 µM) | >=4 | > 128 µg/mL | > 128 µg/mL | 2 µg/mL | 2 µg/mL (≈ 5.64 µM) | 32 µg/mL (≈ 90.2 µM) | 0.25 µg/mL | 16 µg/mL | 2 µg/mL (≈ 5.64 µM) | 0 | 4 µg/mL (≈ 11.3 µM) | > 128 µg/mL | 32 µg/mL (≈ 90.2 µM) | 2 µg/mL (≈ 5.64 µM) | 2 µg/mL (≈ 5.64 µM) | >=4 | >=4 | 8 µg/mL (≈ 22.6 µM) | >=4 | Activity (Erythrocyte): Toxic; MIC (Staphylococcus aureus [20]): 2 µg/mL (≈ 5.64 µM); MIC (Pseudomonas aeruginosa [21]): 2 µg/mL; MIC (Acinetobacter baumannii [22]): 0.25 µg/mL; MIC (Acinetobacter baumannii [23]): ≤ 0.125 µg/mL; MIC (Acinetobacter baumannii [24]): 4 µg/mL (≈ 11.3 µM)
2 | CCCCC/C=C\C/C=C\CCCCCCCCNC(=N)NCCCCCCCCN | 4 µg/mL (≈ 9.2 µM) | 0 | 32 µg/mL (≈ 73.6 µM) | > 128 µg/mL | 8 µg/mL | 8 µg/mL (≈ 18.4 µM) | 8 µg/mL (≈ 18.4 µM) | 4 µg/mL | 16 µg/mL | 2 µg/mL (≈ 4.6 µM) | 0 | 4 µg/mL (≈ 9.2 µM) | > 128 µg/mL | 16 µg/mL (≈ 36.8 µM) | 4 µg/mL (≈ 9.2 µM) | 2 µg/mL (≈ 4.6 µM) | >=4 | >=4 | 16 µg/mL (≈ 36.8 µM) | 0 | inhibition (INH) (Pseudomonas aeruginosa [25]): <20%; inhibition (INH) (Pseudomonas aeruginosa [26]): <20%; fold change (FC) (Escherichia coli [27]): 0; inhibition (INH) (Escherichia coli [28]): <20%; inhibition (INH) (Acinetobacter baumannii [29]): <20%; inhibition (INH) (Klebsiella pneumoniae [30]): <20%; inhibition (INH) (Acinetobacter baumannii [31]): <20%; MIC (Escherichia coli [32]): 8 µg/mL; MIC (Staphylococcus aureus [20]): 4 µg/mL (≈ 9.2 µM); MIC (Pseudomonas aeruginosa [21]): 16 µg/mL; inhibition (INH) (Klebsiella pneumoniae [33]): <20%; MIC (Acinetobacter baumannii [22]): ≤ 0.125 µg/mL; MIC (Acinetobacter baumannii [23]): 2 µg/mL; MIC (Acinetobacter baumannii [24]): 8 µg/mL (≈ 18.4 µM)
